ChEMBL document CHEMBL1124216, “A novel class of potential central nervous system agents. 3-Phenyl-2-(1-piperazinyl)-5H-1-benzazepines” (1988)

How the values were obtained:
Assay type in all cases: functional
Mus musculus [1] = test: Antitremorine activity(TRM) of mice after peroral administration of 100 mg/kg of compound; No inhibition; settings: route oral
Mus musculus [2] = test: Antireserpine activity (RES) of mice after peroral administration of 100 mg/kg of compound; No inhibition; settings: route oral
Mus musculus [3] = test: Antimaximal electroshock seizure (MES) activity in mice after peroral administration of 100 mg/kg of compound; 0/5; settings: route oral
Mus musculus [4] = test: Antiexploratory activity (EXPL) of mice determined by an antimex activity meter, 100 mg/kg of dose was administered perorally; No inhibition; settings: route oral
Mus musculus [5] = test: Antitremorine activity(TRM) of mice after peroral administration of 100 mg/kg of compound; Moderate inhibition (51-71%); settings: route oral
Mus musculus [6] = test: The homovanillic acid (HVA) levels in mouse brain at 10 mg/kg of dose.
Summary of the method: (§1)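 Mice dosed orally in 0.5% aqueous tragacanth; brains of five mice per compound pooled. Homovanillic acid measured in brain extracts and reported as brain level.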

Mus musculus [7] = test: 3,4 -Dihydroxy phenylacetic acid (DOPAC) levels in mouse brain at 50 mg/kg dose.
Summary of the method: (§2)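 Male Std-ddY mice, 20-25 g, dosed orally with compound in 0.5% aqueous tragacanth. DOPAC was measured fluorometrically after purification by column chromatography on Sephadex G-10 and QAE-Sephadex. Brains from five mice per compound were pooled for each determination.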

Mus musculus [8] = test: The homovanillic acid (HVA) levels in mouse brain at 50 mg/kg of dose.; summary of the method: as §1
Canis familiaris = test: Inhibition of apomorphine induced emesis in dogs at 1 mg/kg of dose.; settings: Canis lupus familiaris
Summary of the method: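 Beagle dogs (10-15 kg), groups of three, given compound po in a gelatin capsule; 2 h later apomorphine hydrochloride 0.3 mg/kg sc. Vomiting counted for 1 h; mean inhibition as percent of control. ED50 is the dose giving 50% inhibition of emesis, by Litchfield-Wilcoxon.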

Mus musculus [9] = test: Exploratory activity of mice determined by an antimex activity meter, 50 mg/kg of dose was administered perorally
Summary of the method: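 Male Std-ddY mice (20-25 g), five per dose; compound in 0.5% aqueous tragacanth given orally. Two hours later each mouse placed in an Animex activity meter cage and locomotor activity counted for 3 min. Mean suppression expressed as percent inhibition of control; ED50 by Litchfield-Wilcoxon.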

Mus musculus [10] = test: Antiexploratory activity (EXPL) of mice determined by an antimex activity meter, 50 mg/kg of dose was administered perorally; No inhibition; settings: route oral
Mus musculus [11] = test: 3,4 -Dihydroxy phenylacetic acid (DOPAC) levels in mouse brain at 10 mg/kg dose.; summary of the method: as §2
Mus musculus [12] = test: Antitremorine activity(TRM) of mice after peroral administration of 100 mg/kg of compound; Slight inhibition (31-50%); settings: route oral
Mus musculus [13] = test: Antireserpine activity (RES) of mice after peroral administration of 100 mg/kg of compound; Slight inhibition (31-50%); settings: route oral
Mus musculus [14] = test: Antipentylene tetrazole activity was determined in mice when administered perorally; settings: po
Summary of the method: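 Groups of five male Std-ddY mice received compound orally in 0.5% tragacanth, then pentylenetetrazole 175 mg/kg ip. Blockade of the tonic extensor component scored as anticonvulsant. ED50 was the dose protecting 50% of animals (Litchfield-Wilcoxon).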

Mus musculus [15] = test: Antimaximal electroshock seizure activity was determined in mice when administered perorally; settings: po

Structure (SMILES) | inhibition in vivo at 100 mg/kg (Mus musculus [1]) | inhibition in vivo at 100 mg/kg (Mus musculus [2]) | Activity (Mus musculus [3]) | inhibition in vivo at 100 mg/kg (Mus musculus [4]) | other results
Clc1ccc(C2=CCc3ccccc3N=C2N2CCNCC2)cc1.O=C(O)/C=C/C(=O)O | < 30% | < 30% | 0 | < 30% | –
Brc1ccc2c(c1)CC=C(c1ccccc1)C(N1CCN(c3ccccc3)CC1)=N2 | < 30% | < 30% | 0 | < 30% | –
NC(=O)N1CCN(C2=Nc3ccc(Cl)cc3CC=C2c2ccccc2)CC1 | < 30% | < 30% | 0 | < 30% | –
Clc1ccccc1C1=CCc2ccccc2N=C1N1CCNCC1.O=C(O)/C=C/C(=O)O | < 30% | < 30% | 0 | < 30% | –
C1=C(c2ccccc2)C(N2CCOCC2)=Nc2ccccc2C1.Cl | < 30% | < 30% | 0 | < 30% | –
CN1CCN(C2=Nc3ccc(Br)cc3CC=C2c2ccc(Cl)cc2)CC1.Cl.Cl | < 30% | < 30% | 0 | < 30% | –
CCCc1ccc2c(c1)CC=C(c1ccccc1)C(N1CCN(CCO)CC1)=N2.Cl.Cl | – | < 30% | 0 | < 30% | inhibition in vivo at 100 mg/kg (Mus musculus [5]): 51%
CCCc1ccc2c(c1)CC=C(c1ccccc1)C(N1CCN(C)CC1)=N2.Cl.Cl | – | < 30% | 0 | < 30% | –
CN1CCN(C2=Nc3ccccc3CC=C2c2ccc(Br)cc2)CC1.Cl.Cl | – | – | – | – | Control (Mus musculus [6]): 162%; Control (Mus musculus [7]): 233%; Control (Mus musculus [8]): 294%; inhibition in vivo at 1 mg/kg (Canis familiaris): 72.5%; inhibition in vivo at 50 mg/kg (Mus musculus [9]; Mus musculus, po): 13.2%; Inhibition (Mus musculus [9]; route oral, 50 mg/kg): 13.2%; inhibition in vivo at 50 mg/kg (Mus musculus [10]): < 30%; Control (Mus musculus [11]): 161%
Cc1ccc(C2=CCc3ccccc3N=C2N2CCN(CCO)CC2)cc1.Cl.Cl | < 30% | < 30% | 0 | < 30% | –
Cc1ccc(C2=CCc3ccccc3N=C2N2CCN(C)CC2)cc1.Cl.Cl | – | – | 0 | < 30% | inhibition in vivo at 100 mg/kg (Mus musculus [12]): 31%; inhibition in vivo at 100 mg/kg (Mus musculus [13]): 31%
Cl.Cl.OCCN1CCN(C2=Nc3cc(Cl)ccc3CC=C2c2ccccc2)CC1 | – | < 30% | 0 | < 30% | inhibition in vivo at 100 mg/kg (Mus musculus [5]): 51%
Cl.Cl.OCCN1CCN(C2=Nc3ccc(Br)cc3CC=C2c2ccc(Cl)cc2)CC1 | < 30% | < 30% | 0 | < 30% | –
CCN1CCN(C2=Nc3ccccc3CC=C2c2ccccc2Cl)CC1.Cl.Cl | – | < 30% | 0 | < 30% | inhibition in vivo at 100 mg/kg (Mus musculus [12]): 31%
Cl.Cl.OCCN1CCN(C2=Nc3cc(Cl)ccc3CC=C2c2ccc(Cl)cc2)CC1 | < 30% | < 30% | 0 | < 30% | –
CCN1CCN(C2=Nc3ccccc3CC=C2c2ccc(C)cc2)CC1.Cl.Cl | < 30% | < 30% | 0 | < 30% | –
CC(C)c1ccc2c(c1)CC=C(c1ccccc1)C(N1CCN(CCO)CC1)=N2.Cl.Cl | < 30% | < 30% | 0 | < 30% | –
CN1CCN(C2=Nc3cc(Cl)ccc3CC=C2c2ccccc2)CC1.Cl.Cl | – | < 30% | 0 | < 30% | inhibition in vivo at 100 mg/kg (Mus musculus [5]): 51%
NC(=O)N1c2ccccc2C=Cc2ccccc21 [CARBAMAZEPINE] | – | – | – | – | ED50 (Mus musculus [14]): 10.3 mg/kg; ED50 (Mus musculus [15]): 13.3 mg/kg
O=C1NC(=O)C(c2ccccc2)(c2ccccc2)N1 [PHENYTOIN] | – | – | – | – | ED50 (Mus musculus [14]): 3.7 mg/kg; ED50 (Mus musculus [15]): 7.9 mg/kg
